Screens deposited in PubChem by several laboratories.
A selection: hits, their analogues and other compounds. The true share with any hit is near 3.1%.
Hep lipid drop = modulators of hepatic lipid droplet formation | AML12 mouse hepatocytes, oleate lipid droplets, BODIPY imaging | inhibition, % at 6.5 µM | 240,000 compounds, 0.4% hits;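 active means lipid droplet intensity inhibited by at least 50%, with more than 500 cells counted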
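Technique: fluorescence imaging, 20x objective, two fields per well / Assay system: AML12 hepatocytes (mouse) / Measure: % inhibition of lipid droplet signal / Doses: 6.5 µM single-point dosing / Incubation: overnight exposure / Reagent: 100 µM oleic acid challenge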
MPTP inh = permeability transition pore inhibition. isolated mouse mitochondria, Ca2+ swelling absorbance, 30 min. 360,000 compounds, 1.4% hits. inhibition, % at 10 µM;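 active means inhibition of 50% or more, scaled per plate between neutral and stimulator controls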;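 further: 0% = DMSO wells given calcium and 100% = 1 mM EGTA wells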
V-ATPase pHluor = yeast V-ATPase proton transport regulation by pHLuorin | AID 504577 | response, % at 10 µM | 350,000 compounds, 0.37% hits | S. cerevisiae, pHLuorin cytosolic pH fluorescence; in the data active means response mostly above about 7.3%, no sharp cut-off; inactive means mostly below about 5.4%; further: actives read high
aDG glyco up = alpha-DG glycosylation activation | Pro5-aDG cells, alpha-DG glycosylation AlphaScreen (IIH6); 0% Pro5, 100% B10-LARGE cell signal | activation, % at 10 µM | 360,000 compounds, 0.22% hits | AID 624168;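 active means activation of at least 8% versus controls, or a plate z-score of at least 8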;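 further: Pro5 are CHO cells carrying HIG-tagged alpha-DG that lacks glycosylation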
ADAM10 inh = inhibits human ADAM10 | recombinant ADAM10, EDANS/DABCYL FRET peptide cleavage, 3 h | inhibition, % at 7 µM | 370,000 compounds, 0.62% hits;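 active means inhibition above a per-campaign cutoff equal to the mean of compounds falling between control-based bounds plus 3 SD, cut at about 20% in these data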;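 further: 0% = DMSO wells while the 100% control is not disclosed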
ADAM17 inh = inhibits human ADAM17 | P78536 | recombinant ADAM17, EDANS/DABCYL FRET peptide cleavage | inhibition, % at 6.95 µM | 370,000 compounds, 0.83% hits;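 active means inhibition above the mean of compounds lying between control limits plus 3 SD, set per campaign, cut at about 8.5% in these data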;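 further: 0% = DMSO-only wells as the low control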
Target sequence (P78536 215-824 limits assumed): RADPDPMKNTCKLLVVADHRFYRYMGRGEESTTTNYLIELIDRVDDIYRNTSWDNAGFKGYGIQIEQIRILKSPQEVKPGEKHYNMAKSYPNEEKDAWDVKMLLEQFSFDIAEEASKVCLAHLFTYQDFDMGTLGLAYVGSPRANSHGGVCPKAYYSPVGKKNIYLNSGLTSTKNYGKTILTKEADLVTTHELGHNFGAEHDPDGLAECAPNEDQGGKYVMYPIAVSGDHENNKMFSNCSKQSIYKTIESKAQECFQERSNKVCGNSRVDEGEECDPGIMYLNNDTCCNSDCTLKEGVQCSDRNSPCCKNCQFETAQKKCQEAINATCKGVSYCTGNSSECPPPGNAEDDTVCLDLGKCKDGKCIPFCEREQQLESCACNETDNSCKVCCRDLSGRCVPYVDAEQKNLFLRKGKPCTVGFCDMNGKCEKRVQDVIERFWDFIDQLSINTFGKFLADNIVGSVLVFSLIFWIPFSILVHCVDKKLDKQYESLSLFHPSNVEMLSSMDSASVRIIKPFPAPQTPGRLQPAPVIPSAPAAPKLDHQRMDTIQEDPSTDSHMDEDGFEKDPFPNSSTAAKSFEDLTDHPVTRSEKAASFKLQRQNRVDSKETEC
V-ATPase pH SP = modulates yeast V-ATPase proton transport; shares compounds with V-ATPase pHluor; S. cerevisiae pHLuorin cytosolic pH; response, % at 10 µM; 980 compounds, 2% hits; in the data active means response above about 24%;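 further: plate controls were vehicle wells for no effect and positive control wells for full effect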
Numbers without * were called inactive.

Cc1cc2c(cc(C(=O)N3CCC(C(=O)N4CCCC4)CC3)n2Cc2c(F)cccc2Cl)o1 was read as MPTP inh -2, V-ATPase pHluor 10*, aDG glyco up 0, ADAM10 inh -25, ADAM17 inh -9 and V-ATPase pH SP 2.
Cc1nn(Cc2c(F)c(F)c(F)c(F)c2F)c(C)c1NC(=O)c1ccc(COc2ccccc2Cl)cc1 was read as MPTP inh -2, V-ATPase pHluor 16*, aDG glyco up 0, ADAM10 inh 2, ADAM17 inh 0 and V-ATPase pH SP 0.
`O=C(Nc1ccc(Oc2ccccc2)nc1)C1CCN(Cc2ccco2)CC1` gave Hep lipid drop 5, MPTP inh 0, V-ATPase pHluor 8.7*, aDG glyco up 0, ADAM10 inh -7, ADAM17 inh -4 and V-ATPase pH SP 1.
For CCn1nnc(NC(=O)c2ccc(-c3ccc(Cl)cc3)o2)n1 the results were Hep lipid drop -21, MPTP inh 0, V-ATPase pHluor 7.1*, aDG glyco up 0, ADAM10 inh -203, ADAM17 inh -61 and V-ATPase pH SP 2.
CCOC(=O)Cn1c(C)cc(=O)c2ccccc21 was read as MPTP inh 1, V-ATPase pHluor 0, aDG glyco up 0, ADAM10 inh -12, ADAM17 inh 2 and V-ATPase pH SP -5.
Screening O=C1c2cccn2CC2Cc3ccccc3N12 (stereo unspecified) returned ADAM10 inh -7 and ADAM17 inh -2.
For Cc1ccc2oc(C(=O)N(C)Cc3ccc(C)o3)c(C)c2c1 the results were Hep lipid drop -12, MPTP inh -3, V-ATPase pHluor 12*, aDG glyco up 1, ADAM10 inh -13, ADAM17 inh 8 and V-ATPase pH SP 69*.
Screening COc1ccc(CN(CCN2CCOCC2)C(=O)c2cccc(F)c2)cc1OC returned ADAM10 inh -8 and ADAM17 inh 1.
Screening CC(=O)OC(C(=O)N1CCN(c2ccccc2F)CC1)c1ccccc1 (stereo unspecified) returned MPTP inh 2, V-ATPase pHluor 12*, aDG glyco up 0, ADAM10 inh -6, ADAM17 inh -7 and V-ATPase pH SP 1.
`CCCCC(=O)N(C)c1c(CC)nc2c(OCCC3CCCCC3)cccn12` gave MPTP inh -2, aDG glyco up 1, ADAM10 inh -4 and ADAM17 inh 2.
For Cc1ccc(S(=O)(=O)N2CCC(C(=O)N/N=C/c3cccn3C)CC2)cc1 the results were MPTP inh -1, V-ATPase pHluor 11*, aDG glyco up 0, ADAM10 inh -1, ADAM17 inh -5 and V-ATPase pH SP 3.
Screening COc1ccc(Cl)cc1NC(=O)C/C(C)=N/NC(=O)COc1ccc(C)cc1 returned Hep lipid drop 43, MPTP inh 1, V-ATPase pHluor 0, aDG glyco up 0, ADAM10 inh 13 and ADAM17 inh 0.
CCn1c(SCC(=O)NCC(=O)Nc2ccc(F)cc2)nnc1-c1cccs1 was read as MPTP inh -1, V-ATPase pHluor 8.6*, aDG glyco up 0, ADAM10 inh -1, ADAM17 inh -3 and V-ATPase pH SP -6.
Screening CCOc1ccc(NC(=S)NCc2nc3ccccc3[nH]2)cc1 returned Hep lipid drop -10, MPTP inh 0, V-ATPase pHluor 11*, aDG glyco up 0, ADAM10 inh -1, ADAM17 inh -6 and V-ATPase pH SP -1.
`CC(C)(C)c1cc(NC(=O)COC(=O)c2ccc(O)cc2O)n(-c2ccccc2)n1` gave MPTP inh -3, V-ATPase pHluor 1, aDG glyco up 0, ADAM10 inh 14 and ADAM17 inh 2.
For Cc1ccc(S(=O)(=O)Nc2cnc3ccccc3c2)cc1 the results were Hep lipid drop 7, MPTP inh 1, V-ATPase pHluor 9.9*, aDG glyco up 1, ADAM10 inh -37, ADAM17 inh -15 and V-ATPase pH SP -5.
`CCC[C@H]1[C@@H](OC(=O)N2CCCC2)CC[C@@]23CCCN2C(=O)CCC[C@@H]13` gave ADAM10 inh -3 and ADAM17 inh -4.
CCOC(=O)c1cc(-c2ccccc2)nn1CC1CC(c2ccc(OC)cc2)=NO1 (stereo unspecified) was read as MPTP inh 0, V-ATPase pHluor -7, aDG glyco up 0, ADAM10 inh 10 and ADAM17 inh 2.
CCCCCn1nc(C(=O)N(CC(C)C)c2c(N)n(CCCC)c(=O)[nH]c2=O)c2ccccc2c1=O was read as MPTP inh 1, V-ATPase pHluor 22*, aDG glyco up 0, ADAM10 inh 5, ADAM17 inh -4 and V-ATPase pH SP 0.
Screening O=C(NCC(c1cccs1)N1CCOCC1)c1cccc([N+](=O)[O-])c1 (stereo unspecified) returned Hep lipid drop 4, MPTP inh -1, V-ATPase pHluor 53*, aDG glyco up 0, ADAM10 inh 0, ADAM17 inh -1 and V-ATPase pH SP -3.
`Cc1ccc(-c2cc(C(=O)NN=Cc3ccc(N(C)C)cc3)[nH]n2)cc1C` gave ADAM10 inh 3 and ADAM17 inh -1.
Screening CCCSc1ccc([C@@H]2[C@@H]3C(=O)N(CC)C(=O)[C@@H]3[C@]3(C(=O)OC)CCCCN23)cc1 returned MPTP inh -1, V-ATPase pHluor 1, aDG glyco up 0, ADAM10 inh 13 and ADAM17 inh 3.
O=S(=O)(c1ccc(NC(=S)NN=C(Cc2ccccc2)Cc2ccccc2)cc1)N1CCOCC1 was read as Hep lipid drop 6, MPTP inh 1, V-ATPase pHluor -1, aDG glyco up 0, ADAM10 inh -3 and ADAM17 inh -3.
Screening CCOC(=O)[C@@]12CCCC3=C1N(CCC3)C(=O)[C@H]2CC(=O)NCc1cccc2ccccc12 returned ADAM10 inh 3 and ADAM17 inh 1.
CC(=O)Nc1ccc2nc(CN3CCN(Cc4ccc(F)cc4)C(CCO)C3)ccc2c1 (stereo unspecified) was read as Hep lipid drop 9, MPTP inh 1, V-ATPase pHluor 11*, aDG glyco up 0, ADAM10 inh -78, ADAM17 inh -29 and V-ATPase pH SP 0.
